In ChEMBL document CHEMBL1130397, “Structure-activity relationships of (4-acylpyrrol-2-yl)alkanoic acids as inhibitors of the cytosolic phospholipase A2: variation of the substituents in positions 1, 3, and 5” (J Med Chem, 1997):
The source made the active and inactive calls. The calls are words filed in the database; no cut-off is given here.

Experiments:
[1] = target: T1, Cytosolic phospholipase A2 (Bos taurus, UniProt A4IFJ5); assay: Inhibition of cPLA2 measuring Calcium ionophore A-23,187-induced arachidonic acid release from bovine platelets with HPLC/UV detection.; format: functional
T1 sequence (A4IFJ5 whole entry): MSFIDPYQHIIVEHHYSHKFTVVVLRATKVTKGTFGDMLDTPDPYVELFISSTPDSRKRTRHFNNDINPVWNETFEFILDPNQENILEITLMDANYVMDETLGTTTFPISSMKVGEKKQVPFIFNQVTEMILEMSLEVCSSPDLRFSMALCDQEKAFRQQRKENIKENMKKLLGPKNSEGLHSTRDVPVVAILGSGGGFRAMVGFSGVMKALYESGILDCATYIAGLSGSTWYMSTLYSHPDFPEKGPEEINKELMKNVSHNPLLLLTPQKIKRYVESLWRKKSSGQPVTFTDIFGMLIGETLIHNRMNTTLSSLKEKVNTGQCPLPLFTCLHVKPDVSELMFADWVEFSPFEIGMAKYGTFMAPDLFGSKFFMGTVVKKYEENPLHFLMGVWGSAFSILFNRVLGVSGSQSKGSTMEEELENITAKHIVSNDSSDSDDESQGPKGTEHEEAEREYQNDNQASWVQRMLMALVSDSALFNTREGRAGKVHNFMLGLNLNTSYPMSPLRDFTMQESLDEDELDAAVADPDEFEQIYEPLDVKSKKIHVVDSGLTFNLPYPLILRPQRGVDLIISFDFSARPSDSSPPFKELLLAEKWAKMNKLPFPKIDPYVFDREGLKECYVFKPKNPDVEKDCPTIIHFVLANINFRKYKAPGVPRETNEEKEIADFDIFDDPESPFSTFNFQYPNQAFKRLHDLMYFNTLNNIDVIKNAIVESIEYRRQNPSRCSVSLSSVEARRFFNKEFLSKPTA
Method in brief: (§1)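 Bovine platelet suspension stimulated with calcium ionophore A23187; released arachidonic acid quantified by HPLC/UV. Test compounds in DMSO, or DMSO–0.05 M ethanolic NaOH, added after platelets in the latter case to protect ETYA. Assays run within 36 h of platelet isolation; platelets stored at 4 °C. Values averaged from at least two runs, error within ±20%.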

[2] = Percentage platelet cell lysis at 33 uM measured by turbidimetry.; format: functional, Bos taurus
Method in brief: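 Turbidimetric lysis: ETYA solution, then test compound or solvent control, then bovine platelet suspension and calcium chloride at 37 °C. After dilution with phosphate-buffered saline, absorbance read at 800 nm; lysis lowers absorbance. Compounds dissolved in DMSO or DMSO–0.05 M ethanolic NaOH (1+1). Performed within 36 h of platelet isolation; platelets kept at 4 °C.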

[3] = Ability of arachidonic acid release at 10 uM; format: functional; method in brief: as §1
[4] = test system: Cytosolic phospholipase A2 (Bos taurus); assay: Inhibition of cPLA2 measuring Calcium ionophore A-23,187-induced arachidonic acid release from bovine platelets with HPLC/UV detection. at 3.3 uM concentration.
[5] = test system: Cytosolic phospholipase A2 (Bos taurus); assay: Inhibition of cPLA2 measuring Calcium ionophore A-23,187-induced arachidonic acid release from bovine platelets with HPLC/UV detection; 0% inhibition at 3.3 uM concentration.
[6] = target: T1, Cytosolic phospholipase A2; assay: Inhibition of cPLA2 measuring Calcium ionophore A-23,187-induced arachidonic acid release from bovine platelets with HPLC/UV detection; format: functional; method in brief: as §1
[7] = test system: Cytosolic phospholipase A2 (Bos taurus); assay: Inhibition of cPLA2 measuring Calcium ionophore A-23,187-induced arachidonic acid release from bovine platelets with HPLC/UV detection; Not active at 20 uM
[8] = test system: Cytosolic phospholipase A2 (Bos taurus); assay: Inhibition of cPLA2 measuring Calcium ionophore A-23,187-induced arachidonic acid release from bovine platelets with HPLC/UV detection.; NA = 0% inhibition at 3.3 uM
[9] = 33 uM, in the assay text read “at 33 uM” for “at 10 uM”

Row | SMILES | IC50 ([1]; read-out: IC50) | Lysis [2] | other results
1 | CCCCCCCCCCCCCCCCCC(=O)c1c(Cc2ccccc2)c(CC(=O)O)n(C)c1C | 10 µM | 22% | 
2 | CCCCCCCCCCCCCCCCCC(=O)c1c(C)c(CC(=O)O)n(C)c1CCCCCCCCCCCC |  | 0% | Activity [3, 9]: 1.5 fold
3 | CCCCCCCCCCCCCCCCCC(=O)c1c(Cc2ccccc2)c(CC(=O)O)n(Cc2ccccc2)c1C |  | 24% | Activity ([3]; 10 uM): 1.3 fold
4 | CCCCCCCCCCCCCCCCCC(=O)c1c(C)c(CCC(=O)O)n(CCCCCC(=O)O)c1C |  | 54% | inhibition [4]: 52%
5 | CCCCCCCCCCCCCCCCCC(=O)c1c(C)c(CC(=O)O)n(CCCCCCCCCCCC)c1C |  | 0% | Activity [3, 9]: 1.5 fold
6 | CCCCCCCCCCCCCCCCCC(=O)c1cc(CCC(=O)O)n(C)c1 | 14 µM | 0% | 
7 | CCCCCCCCCCCCCCCCCC(=O)c1c(C)c(CCC(=O)O)n(Cc2ccc(C(=O)O)cc2)c1C |  | 57% | inhibition [4]: 47%
8 | CCCCCCCCCCCCCCCCCC(=O)c1c(C)c(CCC(=O)O)n(Cc2ccc(C(F)(F)F)cc2)c1C |  | 13% | inhibition [5]: inactive
9 | CCCCCCCCCCCCCCCCCC(=O)c1c(C)c(CCC(=O)O)n(Cc2ccc(Cl)cc2)c1C |  | 13% | inhibition [5]: inactive
10 | CCCCCCCCCCCC(=O)c1c(C)c(CC(=O)O)n(C)c1C |  | 0% | IC50 [6]: 11 µM
11 | CCCCCCCCCCCC(=O)c1c(C)c(CCC(=O)O)n(C)c1C |  | 0% | IC50 [6]: 13 µM
12 | CCCCCCCCCCCCCCCCCC(=O)c1c(C)c(CC(=O)O)n(CCCCCCC)c1C |  | 19% | IC50 [1]: Not Active
13 | CCCCCCCCCCCCCCCCCC(=O)c1c(C)c(CCC(=O)O)n(CCCCCCO)c1C |  | 0% | inhibition [4]: 20%
14 | CCCCCCCCCCCCCCCCCC(=O)c1c(C)c(CC(=O)O)n(C)c1C | 10 µM | 0% | 
15 | CCCCCCCCCCCCCCCCCC(=O)c1c(C)c(CC(=O)O)n(Cc2ccccc2)c1C | 7 µM | 32% | 
16 | CCCCCCCCCCCC(=O)c1c(C)c(CC(=O)O)n(CCCCCCCCC(=O)O)c1C |  | 21% | IC50 [6]: 3.3 µM
17 | CCCCCCCCCCCCCCCCCC(=O)c1c(C)c(CCC(=O)O)n(Cc2ccc(C(=O)N(C)C)cc2)c1C |  | 42% | inhibition [4]: 34%
18 | CCCCCCCCCCCCCCCCCC(=O)c1cc(CC(=O)O)n(C)c1 | 15 µM | 0% | 
19 | CCCCCCCCCCCCCCCCCC(=O)c1c(C)c(CCC(=O)O)n(CCCCCCN(C)C)c1C |  | 0% | inhibition [4]: 33%
20 | CCCCCCCCCCCCCCCCCC(=O)c1c(C)c(CCC(=O)O)n(Cc2ccc(C#N)cc2)c1C |  | 26% | inhibition [4]: 15%
21 | CCCCCCCCCCCC(=O)c1c(C)c(CC(=O)O)n(CCCCCC(=O)O)c1C |  | 0% | IC50 [6]: 11 µM
22 | CCCCCCCCCCCCCCCCCC(=O)c1c(CCCCCCCCCCCC)c(CC(=O)O)n(C)c1C |  | 0% | Activity [3, 9]: 1.5 fold

Row | SMILES | IC50 ([1]; read-out: IC50) | Lysis [2] | other results
23 | CCCCCCCCCCCCCCCCCC(=O)c1c(C)c(CCC(=O)O)n(Cc2ccc(OC)cc2)c1C |  | 12% | inhibition [4]: 31%
24 | CCCCCCCCCCCCCCCCCC(=O)c1c(C)c(CCC(=O)O)n(CCCCCC)c1C |  | 10% | IC50 [7]: Not Active; inhibition [8]: inactive
25 | CCCCCCCCCCCCCCCCCC(=O)c1c(C)c(CCC(=O)O)n(CCC)c1C | 11 µM | 0% | 
26 | CCCCCCCCCCCC(=O)c1c(C)c(CC(=O)O)n(CCCCCCC(=O)O)c1C |  | 0% | IC50 [6]: 5.6 µM
27 | CCCCCCCCCCCCCCCCCC(=O)c1c(C)c(CCC(=O)O)n(Cc2ccc(C)cc2)c1C |  | 14% | IC50 [7]: Not Active; inhibition [5]: inactive
28 | CCCCCCCCCCCC(=O)c1c(C)c(CCC(=O)O)n(CCC(=O)O)c1C |  | 0% | IC50 [6]: 8 µM
29 | CCCCCCCCCCCC(=O)c1c(C)c(CC(=O)O)n(CCCCCCCC(=O)O)c1C |  | 0% | IC50 [6]: 3.7 µM
30 | CCCCCCCCCCCCCCCCCC(=O)c1c(C)c(CCC(=O)O)n(CCCCCC(=O)N(C)C)c1C |  | 67% | inhibition [4]: 38%
31 | CCCCCCCCCCCCCCCCCC(=O)c1c(C)c(CCC(=O)O)n(C)c1C | 13 µM | 0% | 
32 | CCCCCCCCCCCCCCCCCC(=O)c1c(C)c(CCC(=O)O)n(Cc2ccccc2)c1C | 12 µM | 19% | inhibition [4]: 20%
33 | CCCCC/C=C\C/C=C\C/C=C\C/C=C\CCCC(=O)C(F)(F)F [ARACHIDONYL TRIFLUOROMETHYLKETONE] |  | 31% | 
34 | CCCCCCCCCCCCCCCCCC(=O)c1c(C)c(CC(=O)O)n(C)c1Cc1ccccc1 | 12 µM | 0% | 
35 | CCCCCCCCCCCC(=O)c1c(C)c(CCC(=O)O)n(CCCCCCCC(=O)O)c1C |  | 0% | IC50 [6]: 3.6 µM
36 | CCCCCCCCCCCCCCCCCC(=O)c1c(C)c(CCC(=O)O)n(Cc2ccc(C(N)=O)cc2)c1C |  | 0% | inhibition [4]: 44%
37 | CCCCCCCCCCCCCCCCCC(=O)c1c(C)c(CCC(=O)O)n(Cc2ccc(O)cc2)c1C |  | 0% | inhibition [4]: 30%
38 | CCCCCCCCCCCCCCCCCC(=O)c1c(C)c(CC(=O)O)n(Cc2ccc(C)cc2)c1C | 9 µM | 29% | 
39 | CCCCCCCCCCCCCCCCCC(=O)c1c(C)c(CCC(=O)O)n(CC)c1C | 11 µM | 0% | 
40 | CCCCCCCCCCCC(=O)c1c(C)c(CCC(=O)O)n(CCCCC(=O)O)c1C |  | 0% | IC50 [6]: 3.9 µM
41 | CCCCCCCCCCCCCCCCCC(=O)c1c(C)c(CCC(=O)O)n(CCCCC)c1C | 10 µM | 13% | inhibition [4]: 23%
42 | CCCCCCCCCCCCCCCCCC(=O)c1c(C)c(CCC(=O)O)n(CCCCCC#N)c1C |  | 39% | inhibition [4]: 40%
43 | CCCCCCCCCCCC(=O)c1c(C)c(CCC(=O)O)n(CCCCCC(=O)O)c1C |  | 0% | IC50 [6]: 3.4 µM
44 | CCCCCCCCCCCC(=O)c1c(C)c(CCC(=O)O)n(CCCCCCC(=O)O)c1C |  | 0% | IC50 [6]: 3.8 µM

Now from value to compound, other results behind:

Row | IC50 ([1]; read-out: IC50) | SMILES | Lysis [2] | other results
45 | 8 µM | CCCCCCCCCCCCCCCCCC(=O)c1c(C)c(CC(=O)O)n(CCC)c1C | 34% | 
46 | > 10 µM | CCCCCCCCCCCCCCCCCC(=O)c1c(C)c(CC(=O)O)n(CCCCCC)c1C | 37% | 
47 | 9 µM | CCCCCCCCCCCCCCCCCC(=O)c1c(C)c(CC(=O)O)n(CC)c1C | 10% | 
48 | 13 µM | CCCCCCCCCCCCCCCCNC(=O)[C@@H]1CCCN1 | 0% | 
